Experimental data from different studies.
Protocols differ between the studies behind these lines.
Target: Mitogen-activated protein kinase kinase kinase 7 (MAP3K7, Homo sapiens, UniProt O43318)
One construct used (O43318 1-606): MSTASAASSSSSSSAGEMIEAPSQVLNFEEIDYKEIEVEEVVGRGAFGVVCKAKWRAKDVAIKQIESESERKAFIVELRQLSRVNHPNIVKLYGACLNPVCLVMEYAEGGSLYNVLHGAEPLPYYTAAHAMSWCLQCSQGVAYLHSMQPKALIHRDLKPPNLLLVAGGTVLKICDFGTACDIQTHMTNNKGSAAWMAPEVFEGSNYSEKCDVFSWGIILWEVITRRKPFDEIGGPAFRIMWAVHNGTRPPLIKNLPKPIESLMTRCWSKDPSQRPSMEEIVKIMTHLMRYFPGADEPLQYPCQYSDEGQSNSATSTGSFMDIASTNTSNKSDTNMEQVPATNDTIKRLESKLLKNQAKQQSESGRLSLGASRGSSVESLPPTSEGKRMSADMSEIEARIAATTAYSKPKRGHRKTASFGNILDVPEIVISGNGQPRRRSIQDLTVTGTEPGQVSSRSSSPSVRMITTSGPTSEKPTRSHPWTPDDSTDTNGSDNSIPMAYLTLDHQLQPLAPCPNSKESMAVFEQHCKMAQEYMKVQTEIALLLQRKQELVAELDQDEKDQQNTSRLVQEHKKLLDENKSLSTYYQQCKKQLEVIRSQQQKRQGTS

Compound | assay | conditions | measurement | value
CN(C(=O)c1ccccc1)c1cc(N(C)c2ccc3c(c2)CCc2ccc(C(=O)NCCN4CCOCC4)cc2C3=O)ccc1F | cell-free assay, competition with immobilised ligand | 1 µM | remaining binding | 100%
Cn1c(=O)n(-c2ccc(C(C)(C)C#N)cc2)c2c3cc(-c4cnc5ccccc5c4)ccc3ncc21 | enzyme activity, inhibitor | 10 µM | remaining activity | 67%
CCCOc1ccc(OC)c(F)c1C(=O)c1ccc(C(=O)N[C@@H]2CNC[C@H]2NC(=O)c2ccc3[nH]ncc3c2)cc1 | enzyme activity, inhibitor | 10 µM | remaining activity | 106%
Cc1nccc(COC(=O)N2C[C@@H]3[C@@H](CNC(=O)c4ccc5[nH]nnc5c4)[C@@H]3C2)n1 | cell-free assay, competition with immobilised ligand | 1 µM | remaining binding | 75%
Cc1ccc(Nc2nccc(N(C)c3ccc4c(C)n(C)nc4c3)n2)cc1S(N)(=O)=O | enzyme activity, inhibitor | 10 µM | inhibition | -4%
N#CCCc1ccc2c(c1)-c1[nH]c3ccc([N+](=O)[O-])cc3c1CC(=O)N2 | cell-free assay | 0.5 µM | remaining signal | 38.1%
CCN(CC)c1ccc(C2=NNC(=O)CC2C)cc1[N+](=O)[O-] (stereo not drawn) | enzyme activity, inhibitor | 10 µM | remaining activity | 107%
CN1CC(Oc2cnc(C#N)cc2-c2ccn3nc(NC(=O)C4CC4)cc3c2)C1 | enzyme activity, inhibitor | 1 µM | inhibition | 8%
Cc1cnc(NC2CCOCC2)nc1-n1cnc(C(=O)NC(CN)c2cc(F)cc(Cl)c2)c1 (stereo not drawn) | enzyme activity, inhibitor, radiometric | 1 µM | remaining activity | 98%
Nc1ncnc2occ(-c3ccc(NC(=O)Nc4cc(C(F)(F)F)ccc4F)cc3)c12 | cell-free assay, inhibitor | 20 µM | remaining signal | 3.7%
CCCS(=O)(=O)Nc1ccc(F)c(C(=O)c2c[nH]c3ncc(-c4ccc(Cl)cc4)cc23)c1F | enzyme activity, inhibitor | 1 µM | inhibition | < 10%
CNC(=O)c1cc(Oc2ccc(NC(=O)Nc3ccc(Cl)c(C(F)(F)F)c3)cc2)ccn1 | cell-free assay | 0.5 µM | remaining signal | 101%
Cc1cc(-n2nc(Cc3cc(F)cc(C(F)(F)F)c3)nc2C)ccc1C(N)=O | cell-free assay, competition with immobilised ligand | 1 µM | remaining binding | 100%
FC(F)(F)Oc1cccc(-c2cnc3ccc(-c4ccncc4)nn23)c1 | enzyme activity, inhibitor, radiometric | 1 µM | activity vs control | 58%
O=C(NC[C@@H]1[C@H]2CN(C(=O)OCc3cc(C(F)(F)F)cc(C(F)(F)F)c3)C[C@@H]12)c1ccc2[nH]nnc2c1 | cell-free assay, competition with immobilised ligand | 1 µM | remaining binding | 94%
O=C(Nc1cnn(-c2csc(C(=O)NC3COC3)c2)c1)Nc1ccccc1Cl | enzyme activity, inhibitor | 5 µM | remaining activity | 98%
CCCCNc1ncc2c(-c3ccc(F)cc3)nn(C[C@H]3CC[C@H](N)CC3)c2n1 | target engagement in cells, inhibitor, chemoproteomics | 20 mM | inhibition | 16%
N[C@@H]1CCN(c2nccc(-c3cnn4ncccc34)n2)C1 | binding | 1 µM | remaining binding | 91%
C[C@@]1(Cc2ccc(C#N)cc2)C(=O)N(c2cc(Cl)cc(Cl)c2)c2ncc(C(=O)NC3(c4nc(C5CCC5)no4)CC3)n21 | cell-free assay, competition with immobilised ligand | 1 µM | remaining binding | 96%
O=C1Nc2ccc(Cl)cc2C1=Cc1cc(Cl)c(O)c(Cl)c1 | cell-free assay | 0.5 µM | remaining signal | 86.8%
CN(c1ccnc(CNc2nc(Nc3ccc4c(c3)CC(=O)N4)ncc2C(F)(F)F)n1)S(C)(=O)=O | cell-free assay, competition with immobilised ligand | 1 µM | remaining binding | 48%
c1ccc(CNc2nc(N3CCOc4ccccc43)nc3c2CCCC3)cc1 | target engagement in cells, inhibitor, chemoproteomics | 20 mM | inhibition | -10.3%
Cc1sc(C(=O)NC2COC2)cc1-n1cc(NC(=O)Nc2c(F)cccc2Cl)cn1 | enzyme activity, inhibitor | 10 µM | remaining activity | 98.4%
C[C@H](c1ccc(F)cc1)N(Cc1cccc(C(=O)O)c1)C(=O)c1cnc2ccccc2c1 | cell-free assay, competition with immobilised ligand | 1 µM | remaining binding | 100%
CCN(CC)CCNC(=O)c1c(C)[nH]c(/C=C2\C(=O)Nc3ccc(F)cc32)c1C | enzyme activity, inhibitor | 0.3 µM | inhibition | 52%
COc1cc(Nc2cnc(C#N)c(O[C@H](C)CN(C)C)n2)ncc1-c1cnn(C)c1 | enzyme activity, inhibitor, radiometric | 1 µM | remaining activity | 97%
CC1=C(C#N)C(c2ccc3c(c2)c(NC(=O)c2ccccc2C)nn3C)C(C#N)=C(C)N1 | cell-free assay, competition with immobilised ligand | 1 µM | remaining binding | 74%
